Experimental data of several laboratories.
Lines come from different studies, so protocols differ.
HLA class I histocompatibility antigen, B alpha chain: HLA class I histocompatibility antigen, B alpha chain (Homo sapiens, UniProt P01889)
HTR2C: 5-hydroxytryptamine receptor 2C (HTR2C, Homo sapiens, UniProt P28335)
HTR2B: 5-hydroxytryptamine receptor 2B (HTR2B, Homo sapiens, UniProt P41595)
PLK1 polo-box: Serine/threonine-protein kinase PLK1, polo-box (PLK1, Homo sapiens, UniProt P53350)

Structure (SMILES)	target	read-out	mode	method	pH	quantity	value
CC[C@H](C)[C@H](NC(=O)[C@@H](N)CCCNC(=N)N)C(=O)N[C@@H](Cc1ccc(O)cc1)C(=O)NCC(=O)N1CCC[C@H]1C(=O)N1CCC[C@H]1C(=O)N[C@@H](Cc1c[nH]cn1)C(=O)N[C@@H](CCC(N)=O)C(=O)N[C@@H](Cc1ccccc1)C(=O)O	HLA class I histocompatibility antigen, B alpha chain	cell-free assay	–	–	–	IC50	2.3 µM
COc1cc(CCNC2CCCc3cccc(O)c32)c(OC)cc1C#N (stereo not shown)	HTR2C	G protein activation	agonist	BRET	–	EC50	5.9 µM
COc1cc2c(cc1OC)-c1c(OC)c(OC)cc3c1[C@H](C2)N(C)CC3 (racemic)	HTR2B	ligand displacement	–	radioligand	–	Ki	0.613 µM
COc1cc(C(F)(F)F)c(OC)cc1C1CCCNC1 (stereo not shown)	HTR2C	calcium signal	agonist	–	–	EC50	0.071 µM
COc1cc2c(cc1OC)CN(CCc1ccc(NC(=O)c3cccc4c(=O)c5cccc(OC)c5[nH]c34)cc1)CC2	HTR2B	cell-free assay	–	–	–	Ki	0.222 µM
O=C(O)CC(O)(CC(=O)O)C(=O)O	Tyrosine-protein phosphatase non-receptor type 5 (PTPN5, Homo sapiens, UniProt P54829)	enzyme activity	inhibitor	–	–	Ki	4100 µM
COc1cc(CCNC(CO)c2ccccc2)c(OC)cc1C#N (stereo not shown)	HTR2C	G protein activation	agonist	BRET	–	EC50	2.9 µM
COc1cc2c3c(c1OC)-c1c(OC)ccc(Cl)c1CC3N(C)CC2 (racemic)	HTR2C	cell-free assay	–	radioligand	–	Ki	0.792 µM
CC[C@H](C)[C@H](NC(=O)[C@@H]1CCCN1C(=O)[C@H](Cc1c[nH]cn1)NC(=O)[C@H](CCCCN)NC(=O)[C@H](Cc1ccccc1)NC(=O)[C@H](CC(C)C)NC(=O)[C@@H](N)CCCCN)C(=O)N[C@@H](CCC(N)=O)C(=O)N[C@@H](CC(C)C)C(=O)O	HLA class I histocompatibility antigen, B alpha chain	cell-free assay	–	–	–	IC50	7.48 µM
CC[C@H](C)[C@H](NC(=O)[C@@H](N)CCC(=O)O)C(=O)N[C@@H](C)C(=O)N1CCC[C@H]1C(=O)N[C@H](C(=O)N[C@@H](CC(C)C)C(=O)N[C@@H](Cc1c[nH]cn1)C(=O)N[C@@H](CO)C(=O)N[C@H](C(=O)O)[C@@H](C)OP(=O)(O)O)C(C)C	PLK1 polo-box	binding	–	MST	pH 8	Kd	0.0272 µM
CSCC[C@H](NC(=O)[C@H](CO)NC(=O)[C@H](CC(C)C)NC(=O)[C@H](CO)NC(=O)[C@H](Cc1c[nH]cn1)NC(=O)CNC(=O)[C@H](Cc1ccc(O)cc1)NC(=O)[C@H](CC(C)C)NC(=O)[C@@H](N)CCCNC(=N)N)C(=O)O	HLA class I histocompatibility antigen, B alpha chain	cell-free assay	–	–	–	IC50	0.583 µM
O=[N+]([O-])c1ccc(O)c([N+](=O)[O-])c1	Casein kinase I isoform delta (CSNK1D, Homo sapiens, UniProt P48730)	binding	–	SPR	–	Kd	> 50 µM
CC(C)C[C@H](NC(=O)[C@@H]1CCCN1C(=O)[C@H](Cc1c[nH]c2ccccc12)NC(=O)[C@H](CC(=O)O)NC(=O)[C@H](Cc1ccc(O)cc1)NC(=O)[C@@H](NC(=O)[C@@H](N)Cc1ccc(O)cc1)C(C)C)C(=O)N[C@H](C(=O)N[C@@H](Cc1ccccc1)C(=O)O)[C@@H](C)O	HLA class I histocompatibility antigen, B alpha chain	cell-free assay	–	–	–	IC50	24.2 µM
O=C1Nc2ccc3ncsc3c2/C1=C/c1cnc[nH]1	Serine/threonine-protein kinase Nek6 (NEK6, Homo sapiens, UniProt Q9HC98)	enzyme activity	inhibitor	–	–	IC50	27.5 µM
CC(C)C[C@H](NC(=O)[C@H](CC(C)C)NC(=O)[C@@H]1CCCN1C(=O)[C@H](C)NC(=O)[C@@H](NC(=O)[C@H](C)N)C(C)C)C(=O)N[C@@H](Cc1c[nH]cn1)C(=O)N[C@@H](CO)C(=O)N[C@H](C(=O)O)[C@@H](C)OP(=O)(O)O	PLK1 polo-box	binding	–	MST	pH 8	Kd	0.0463 µM
CC[C@H](C)[C@H](NC(=O)[C@@H](N)CCSC)C(=O)N[C@@H](Cc1ccccc1)C(=O)N[C@@H](CC(=O)O)C(=O)N[C@@H](CCCCN)C(=O)N1CCC[C@H]1C(=O)N[C@H](C(=O)N[C@@H](Cc1ccc(O)cc1)C(=O)N[C@@H](Cc1ccccc1)C(=O)O)C(C)C	HLA class I histocompatibility antigen, B alpha chain	cell-free assay	–	–	–	IC50	36 µM
